HTR1E antagonist = 5-HT1E receptor antagonists, primary screen, cell-based, HTS; 0.99% of 65,000 active; AID 571, 2007; 5-hydroxytryptamine receptor 1E (Homo sapiens), P28566; CHO 5-HT1E Ga15 NFAT-bla reporter, FRET, antagonist; inhibition, % at 6 µM;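 active = inhibition above a set limit, the mean inhibition across every tested compound plus 3 SD, cut at about 29% in these data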;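 also: signal is the 460 over 535 nm emission ratio of beta-lactamase substrate; 0% = agonist plus DMSO wells and 100% = wells without agonist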
Target sequence (P28566 whole entry, looked up): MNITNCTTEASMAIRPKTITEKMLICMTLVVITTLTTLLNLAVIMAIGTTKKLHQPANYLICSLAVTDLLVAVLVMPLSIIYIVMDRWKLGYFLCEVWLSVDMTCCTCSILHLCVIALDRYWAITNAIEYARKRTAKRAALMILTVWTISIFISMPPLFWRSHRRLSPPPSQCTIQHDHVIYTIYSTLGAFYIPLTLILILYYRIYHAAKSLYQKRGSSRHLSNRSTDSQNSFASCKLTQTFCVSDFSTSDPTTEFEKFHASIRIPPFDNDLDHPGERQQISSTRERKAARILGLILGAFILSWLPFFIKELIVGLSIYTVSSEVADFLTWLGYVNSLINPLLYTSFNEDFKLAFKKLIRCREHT
5HT1a antag = human 5-HT1a receptor antagonists, primary screen, cell-based, CHO, Ga15 NFAT-bla reporter. 5-hydroxytryptamine receptor 1A (Homo sapiens), P08908. CHO 5-HT1a Ga15 NFAT-bla reporter, antagonist mode. inhibition, % at 10 µM. 0.68% of 62,000 active;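 active = inhibition above the mean of all tested compounds plus 3 SD, cut at about 43% in these data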;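 also: receptor stimulated by 5-CT agonist at 100 nM near EC80; beta-lactamase reporter measured by ratiometric fluorescence of a cleavable substrate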
HTR1A agonist = human 5-HT1a receptor agonists, primary screen, cell-based, CHO, Ga15 NFAT-bla reporter; 5-hydroxytryptamine receptor 1A (Homo sapiens), P08908; CHO 5-HT1a Ga15 NFAT-bla reporter, FRET ratio; 0% basal, 100% maximal reference agonist; activation, % at 10 µM; 0.56% of 65,000 active; AID 567, 2006;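 active = activation above the screen-wide mean activation plus 3 SD, cut at about 19% in these data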;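 also: 0% = DMSO wells and 100% = 5-CT at EC100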
HTR1E agonist = 5-HT1E receptor agonists, primary screen, cell-based, HTS. CHO 5-HT1E Ga15 NFAT-bla reporter, FRET; 0% DMSO wells, 100% control agonist wells. activation, % at 6 µM. 0.69% of 65,000 active. AID 574, 2007;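 active = activation above a set limit, the screen-wide mean activation plus 3 SD, cut at about 8.5% in these data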;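 also: 100% = positive control agonist at 1 µM giving full maximal response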
S1P1 ag pot = S1P1 agonists and agonism potentiators, primary screen, cell-based, primary and confirmation screens, CRE-bla reporter | S1P1 CRE-bla cells, forskolin, beta-lactamase FRET, potentiator mode; S1P1 agonist co-added at EC20, 2 nM; 100% = saturating reference agonist, 0% = basal | activation, % at 9.5 µM | 0.57% of 56,000 active;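 active = activation above a cutoff set at the mean activation of all tested compounds plus 3 SD, cut at about 54% in these data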;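 also: forskolin at 4 µM as EC80 and the EC20 agonist is SEW2871; 100% = SEW2871 at its EC100 plus forskolin at EC80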
S1P3 ag = human S1P3 receptor agonists, primary screen, cell-based, primary and confirmation, NFAT-BLA reporter. Sphingosine 1-phosphate receptor 3 (Homo sapiens), Q99500. S1P3 NFAT-BLA reporter cells, agonism, FRET ratio; relative to 1 µM S1P, basal subtracted. activation, % at 4.5 µM. 0.1% of 60,000 active. AID 373, 2006;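 active = activation above the screen-wide mean plus 3 SD, cut at about 4.5% in these data, passing the limit was not always enough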
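Measure – % activation relative to 1 µM S1P (100%), per plate · System – stable CHO line with human S1P3, Gα16, NFAT-BLA reporter · Timing – cells plated overnight, compound 4 h 37 °C, substrate 2 h RT · Technique – fluorescent BLA substrate, ex 405 nm, em 460/535 nm ratio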
* marks the source's active call; other numbers are inactive results; x = no result given. Hits are enriched below; roughly 2.9% of the tested compounds scored in any of these assays.

SMILES	HTR1E antagonist	5HT1a antag	HTR1A agonist	HTR1E agonist	S1P1 ag pot	S1P3 ag
C/C(N)=C(/C#N)C(=O)CSc1nnc(SCc2ccc(Cl)cc2)s1	-3	-10	-2	0	60*	0
Cn1c(-c2c(N)n(C3CCCC3)c3nc4ccccc4nc23)nc2ccccc21	77*	77*	5	0	71*	-2
COc1ccc(-n2nnnc2-c2cccc(OC)c2)cc1	35*	20	-2	-1	-1	0
O=S1(=O)C=C(Sc2nnc(-c3ccccc3)o2)c2ccccc21	106*	104*	-5	-2	107*	0
Cc1cc(C)n(-c2nc(NCC3CCCO3)c3c4c(sc3n2)COC(C)(C)C4)n1 (stereo not drawn)	2	-2	-1	0	-74	3
Clc1ccc(-c2nc(NCCN3CCOCC3)c3ccccc3n2)cc1	3	-9	45*	0	-3	-2
CCOC(=O)c1ccc2[nH]c(C)c(CCC(C)=O)c(=O)c2c1	0	6	0	2	7	0
Nc1nc(CSCc2ccccc2)nc(N2CCOCC2)n1	17	-2	-1	0	-15	0
Cc1nn(C)c(C)c1NS(=O)(=O)c1ccccc1	6	-10	-1	0	-24	0
O=C(NCCc1ccccc1)C1CCN(S(=O)(=O)c2ccc(-c3nn[nH]n3)cc2)CC1	-3	1	-1	0	1	0
Cc1cc(NC(=O)CCS(=O)(=O)c2nc(-c3ccccc3)cc(C(F)(F)F)n2)no1	40*	61*	1	0	x	-1
COc1ccc(OC)c(NC(=O)C2C3CCC(C3=C(C)C)C2C(=O)O)c1 (stereo not drawn)	19	20	0	-2	-7	-2
O=C(Nc1nnc(C2CC2)o1)c1ccc(S(=O)(=O)N2CCCc3ccccc32)cc1	1	0	-2	0	-4	-1
CCOC(=O)c1ccc(N=c2sc(C(=O)OC)cc(=O)n2Cc2ccco2)cc1	12	30	-2	0	31	-1
CCCCCCNC(=O)c1c(N)n(/N=C/c2ccco2)c2nc3ccccc3nc12	2	-8	31*	3	-3	0
C=CCNc1nc2c(c(=O)[nH]c(=O)n2C)n1Cc1cccc(C)c1	11	0	-2	0	0	-1
CN1CCN(C(=O)c2ccc3c(c2)N(Cc2cccc(Cl)c2)C(=O)c2ccccc2S3=O)CC1 (stereo not drawn)	-1	7	-1	15*	8	0
COc1ccc(-c2nc3cc(NC(=O)Cc4ccc(OC)c(OC)c4)ccc3o2)cc1	7	10	6	0	81*	-1
COc1cc(OC)cc(C(=O)NCC2CCCO2)c1 (stereo not drawn)	-5	-5	-2	-1	-18	2
Cc1[nH]c2ccc(C(=O)OCCN(C)C)cc2c1C	-6	-11	0	31*	2	0
c1ccc2c(c1)oc1c(NCc3ccc4c(c3)OCO4)ncnc12	-3	12	0	1	90*	0
CC(C)c1cc(=O)oc2c3c4c(cc12)CCCN4CCC3	15	0	-5	0	-18	0
COc1ccc(N=c2oc3cc(O)ccc3cc2C(=O)NCC2CCCO2)cc1 (stereo not drawn)	-11	-7	26*	6	-17	1
Cc1ccc(NC(=O)CSc2n[nH]c(-c3ccncc3)n2)cc1	-3	-17	2	0	-16	0
FC(F)(F)c1ccc(N2CCN(c3cc(-c4ccccc4)nc4ncnn34)CC2)nc1	4	-17	0	0	108*	-1
SMILES	HTR1E antagonist	5HT1a antag	HTR1A agonist	HTR1E agonist	S1P1 ag pot	S1P3 ag
CSc1nc(C)cc(OCC#N)n1	2	-7	-2	0	5	-1
COc1ccc(N=c2scc(-c3ccc(S(=O)(=O)N4CCOCC4)cc3)n2CCCO)cc1	1	1	3	1	101*	-2
CCN(CC)c1ccc(NC(=O)C2CCCN(S(=O)(=O)c3cccnc3)C2)c(C)c1 (stereo not drawn)	32*	-4	0	0	14	-1
CSc1nsc(SCC(=O)N2CCN(c3ccccc3)CC2)n1	1	4	-1	-1	-7	-1
COc1ccc(C(=O)n2ccc(C)n2)cc1Br	-4	-9	-1	0	1	0
COc1cccc(N2CCN(c3ncnc4c3[nH]c3ccccc34)CC2C)c1 (stereo not drawn)	91*	x	4	0	127	-4
O=C(O)COc1ccc(-c2nnn(CC(=O)O)n2)cc1	-3	-7	0	1	x	-1
CS(=O)(=O)c1nc(-c2ccccc2)cc(C(F)(F)F)n1	64*	110*	-9	3	x	x
Cc1ccc(-c2nc3cc(N)ccc3o2)cc1	9	14	-1	0	-18	-1
CC(C)(CC(=O)N1CCN(c2ccc(Cl)cc2)CC1)CC1=NS(=O)(=O)c2ccccc2N1	4	-4	2	1	63*	-1
CC(C)Oc1ccccc1C1CC(=O)Nc2cc3c(cc21)OCO3 (stereo not drawn)	61*	54*	-2	1	-23	2
O=C(COc1ccccc1)n1nc(-c2ccc(Cl)cc2)nc1NCc1ccco1	-1	6	-1	0	3	0
CCCNC(=O)c1c(N)n(-c2cc(OC)cc(OC)c2)c2nc3ccccc3nc12	-15	-45	30*	12*	-80	2
Cc1cc(-c2nnc3sc(C4CCCCC4)nn23)n[nH]1	11	-15	-2	-2	-1	0
CCCCCOC(=O)c1[nH]c2c(c1C)C(=O)CC(c1ccco1)C2 (stereo not drawn)	82*	66*	1	-1	24	-2
O=c1cc(-c2ccccc2)[nH]c2ccccc12	53*	33	-1	-1	8	0
Cn1c(=O)n(C)c2cc(NC(=O)CSc3nnc(-c4ccccc4O)n3-c3ccccc3)ccc21	-8	-10	2	0	x	0
NS(=O)(=O)c1ccc(CCNC(=O)c2ccccc2F)cc1	1	-1	-2	0	6	0
CCOC(=O)Cc1csc2nc3sc(C)c(C)c3c(=O)n12	0	-8	0	0	x	1
CCCc1cc(=O)oc2c(C)c3occ(C)c3cc12	39*	40	-1	0	x	0

Screens as filed in PubChem BioAssay.
